# In ChEMBL document CHEMBL1828528, “Acyclic nucleoside thiophosphonates as potent inhibitors of HIV and HBV replication” (Eur J Med Chem, 2011):
# The source made the active and inactive calls. The calls are words filed in the database; no cut-off is given here.
# How the values were obtained:
# [1] = system: Mammalian orthoreovirus 1; assay: Antiviral activity against Reovirus 1 infected in african green monkey Vero cells assessed as inhibition of virus-induced cytopathic effect up to 200 uM measured on day 3 post infection by microscopic analysis; format: functional, organism-based
# Summary of the method: (§1)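 Confluent Vero cell monolayers inoculated with 100 CCID50 of virus. Compound added after 1–2 h adsorption, tested up to 200 μM. Microscopic CPE scoring on day 3 post infection versus untreated controls.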
# [2] = system: Human immunodeficiency virus 1; assay: Antiviral activity against 100 TCID50 wild type HIV1 LAI infected in human PBMC assessed as reduction in viral replication measured on day 7 post infection by reverse transcriptase activity; format: functional, organism-based; settings: Human immunodeficiency virus 1, LAI, 168 h
# Summary of the method: (§2)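 PHA-P-activated PBMC (1.5 × 10^5; donor cells stimulated 3 days with 1 μg/mL PHA-P plus 5 IU/mL IL-2) or H9 cells (5 × 10^5) in RPMI-1640/10% FCS. Cells pre-treated 30 min with graded compound concentrations, then infected with HIV-1 LAI (100 or 125 TCID50). Supernatant RT activity read on day 7. EC50 from quadratic fit of % inhibition; triplicates, PBMC repeated with a second donor.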
# [3] = system: Human immunodeficiency virus 1; assay: Antiviral activity against HIV1 clade D isolate 1649 infected in human H9 cells assessed as inhibition of viral replication; format: functional, organism-based; settings: Human immunodeficiency virus 1, clade D isolate 1649, H9
# Summary of the method: (§3)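 H9 cells infected with HIV-1 clinical isolates of clades A, B, C, D, A/E, F and G, in the presence of graded compound concentrations. EC50 is the concentration reducing viral replication by 50%.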
# Vero = assay: Cytotoxicity against african green monkey Vero cells up to 200 uM; format: cell-based; settings: chlorocebus sabaeus
# Summary of the method: (§4)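 Uninfected confluent Vero, CrFK, HEL or HeLa cultures incubated with serial compound dilutions (up to 200 μM) for the same period as the antiviral assays. Minimal toxic concentration is the lowest giving microscopically detectable alteration of cell morphology.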
# [4] = system: Human immunodeficiency virus 1; assay: Antiviral activity against HIV1 clade B isolate 1722 infected in human H9 cells assessed as inhibition of viral replication; format: functional, organism-based; settings: Human immunodeficiency virus 1, clade B isolate 1722, H9; summary of the method: as §3
# Sindbis virus = assay: Antiviral activity against Sindbis virus infected in african green monkey Vero cells assessed as inhibition of virus-induced cytopathic effect up to 200 uM measured on day 3 post infection by microscopic analysis; format: functional, organism-based; summary of the method: as §1
# [5] = system: Human immunodeficiency virus 1; assay: Antiviral activity against HIV1 clade G isolate 3187 infected in human H9 cells assessed as inhibition of viral replication; format: functional, organism-based; settings: Human immunodeficiency virus 1, clade G isolate 3187, H9; summary of the method: as §3
# [6] = Cytotoxicity against human HepAD38 cells; format: cell-based
# [7] = Cytotoxicity against human HEL cells assessed as alteration in cellular morphology by microscopic analysis; format: cell-based; summary of the method: as §4
# Feline coronavirus = assay: Antiviral activity against Feline coronavirus infected in CrFK cells assessed as inhibition of virus-induced cytopathic effect up to 200 uM measured on day 3 post infection by microscopic analysis; format: functional, organism-based
# Summary of the method: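 Confluent CrFK cells inoculated with 100 CCID50 of virus. Compounds up to 200 μM added after 1–2 h adsorption. Cytopathic effect recorded microscopically at day 3 relative to untreated controls.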
# [8] = system: Human immunodeficiency virus 1; assay: Antiviral activity against HIV1 clade A isolate 4113 infected in human H9 cells assessed as inhibition of viral replication; format: functional, organism-based; settings: Human immunodeficiency virus 1, clade A isolate 4113, H9; summary of the method: as §3
# [9] = system: Human immunodeficiency virus 1; assay: Antiviral activity against HIV1 clade C isolate 2914 infected in human H9 cells assessed as inhibition of viral replication; format: functional, organism-based; settings: Human immunodeficiency virus 1, clade C isolate 2914, H9; summary of the method: as §3
# [10] = system: Respiratory syncytial virus; assay: Antiviral activity against Respiratory syncytial virus infected in HeLa cells assessed as inhibition of virus-induced cytopathic effect up to 200 uM measured on day 3 post infection by microscopic analysis; format: functional, organism-based
# Summary of the method: (§5)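 HeLa monolayers at confluency infected with 100 CCID50 of virus. Compound dilutions up to 200 μM added after 1–2 h adsorption. Cytopathic effect recorded microscopically on day 3 relative to untreated controls.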
# [11] = system: Human immunodeficiency virus 1; assay: Antiviral activity against HIV1 clade F isolate 2338 infected in human H9 cells assessed as inhibition of viral replication; format: functional, organism-based; settings: Human immunodeficiency virus 1, clade F isolate 2338, H9; summary of the method: as §3
# Punta Toro virus = assay: Antiviral activity against Punta Toro virus infected in african green monkey Vero assessed as inhibition of virus-induced cytopathic effect cells up to 200 uM measured on day 3 post infection by microscopic analysis; format: functional, organism-based; summary of the method: as §1
# [12] = system: Human immunodeficiency virus 2; assay: Antiviral activity against 100 TCID50 wild-type Human immunodeficiency virus type 2 ROD infected in C8166 cells assessed as inhibition of syncytia formation after 4 days by microscopic analysis; format: functional, organism-based; settings: Human immunodeficiency virus 2, ISOLATE ROD, C8166, 96 h
# [13] = system: Human immunodeficiency virus 1; assay: Antiviral activity against 6250 TCID50 wild type HIV1 LAI infected in human H9 cells assessed as reduction in viral replication measured on day 7 post infection by reverse transcriptase activity; format: functional, organism-based; settings: Human immunodeficiency virus 1, LAI, H9, 168 h
# Summary of the method: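 H9 cells in RPMI-1640/10% FCS given graded compound concentrations, then infected with a high inoculum of 6250 TCID50 HIV-1 LAI. Supernatant reverse transcriptase activity measured on day 7 post infection. EC50 taken as the concentration giving 50% reduction of viral replication.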
# [14] = Cytotoxicity against […]-activated human PBMC on day 7 by MTT assay; format: cell-based
# Summary of the method: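 Uninfected PHA-P-activated PBMC and H9 cells exposed to graded compound concentrations. Viability by MTT on day 7. CC50 from quadratic fit of % viability against concentration; triplicates.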
# Hepatitis B virus = assay: Antiviral activity against Hepatitis B virus infected in human HepAD38 cells assessed as reduction in viral DNA level after 6 days by real time quantitative PCR analysis; format: functional, organism-based; settings: HePAD38, 144 h
# Summary of the method: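 Tetracycline-regulated HepAD38 cells (5 × 10^5) induced after 2–3 days by PBS wash and feeding with medium lacking tetracycline and G418, with or without compound. Medium changed at day 3. Intracellular HBV DNA quantified by TaqMan Q-PCR at day 6 post induction against a full-genome plasmid standard curve, expressed as % of untreated. Actives retested.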
# Influenza B virus = assay: Antiviral activity against influenza B virus; format: functional, organism-based
# Coxsackievirus B4 = assay: Antiviral activity against Coxsackie virus B4 infected in HeLa cells assessed as inhibition of virus-induced cytopathic effect up to 200 uM measured on day 3 post infection by microscopic analysis; format: functional, organism-based; summary of the method: as §5
# [15] = system: Human immunodeficiency virus 1; assay: Antiviral activity against 125 TCID50 wild type HIV1 LAI infected in human H9 cells assessed as reduction in viral replication measured on day 7 post infection by reverse transcriptase activity; format: functional, organism-based; settings: Human immunodeficiency virus 1, LAI, H9, 168 h; summary of the method: as §2
# [16] = Cytotoxicity against human HuH7 cells; format: cell-based; settings: Huh-7 cells
# Vaccinia virus = assay: Antiviral activity against Vaccinia virus infected in HEL cells assessed as inhibition of virus-induced cytopathic effect; format: functional, organism-based; settings: Orthopoxvirus vaccinia
# Summary of the method: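 Confluent HEL cell monolayers inoculated with 100 CCID50 of virus. Compounds added after a 1–2 h adsorption period. Virus-induced cytopathic effect scored microscopically at 3 days post infection as % of untreated controls. EC50 derived from graphical plots.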
# Influenza A virus = assay: Antiviral activity against influenza A virus; format: functional, organism-based
# Human respirovirus 3 = assay: Antiviral activity against Parainfluenza virus 3 infected in african green monkey Vero cells assessed as inhibition of virus-induced cytopathic effect up to 200 uM measured on day 3 post infection by microscopic analysis; format: functional, organism-based; summary of the method: as §1
SMILES,inhibition [1],EC50 [2],EC50 [3],Activity (Vero),EC50 [4],inhibition (Sindbis virus),EC50 [5],CC50 [6],MCC [7],inhibition (Feline coronavirus),EC50 [8],EC50 [9],inhibition [10],EC50 [11],inhibition (Punta Toro virus),EC50 [12],EC50 [13],CC50 at 7 day [14],EC50 (Hepatitis B virus),Activity (Influenza B virus),other results
Nc1ncnc2c1ncn2CCOCP(=O)([O-])[S-].[Na+].[Na+] (configuration not stated),inactive,14000 nM,2770 nM,Non-toxic,2800 nM,inactive,880 nM,> 150000 nM,> 200 µM,inactive,1640 nM,490 nM,inactive,220 nM,inactive,23000 nM,17000 nM,> 30000 nM,3000 nM,inactive,inhibition (Coxsackievirus B4): inactive; EC50 [15]: 1900 nM; CC50 [16]: > 150000 nM; EC50 (Vaccinia virus): 84000 nM; Activity (Influenza A virus): inactive; inhibition (Human respirovirus 3): inactive
C[C@H](Cn1cnc2c(N)ncnc21)OCP(=O)([O-])[S-].[Na+].[Na+] (some centres not stated),inactive,4200 nM,710 nM,Non-toxic,510 nM,inactive,120 nM,> 150000 nM,> 200 µM,inactive,4490 nM,380 nM,inactive,200 nM,inactive,7900 nM,9700 nM,> 100000 nM,2800 nM,inactive,inhibition (Coxsackievirus B4): inactive; EC50 [15]: 380 nM; CC50 [16]: > 150000 nM; EC50 (Vaccinia virus): 80000 nM; Activity (Influenza A virus): inactive; inhibition (Human respirovirus 3): inactive
